PRMT1 inh – PRMT1 methyltransferase inhibitors, primary screen, biochemical, fluorescence polarization | recombinant PRMT1, activity-based probe fluorescence polarization | 370,000 compounds, 1.3% hits | Protein arginine N-methyltransferase 1 (Homo sapiens), Q99873 | inhibition, % at 2.79 µM;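 active = inhibition above about 21% made by adding two undisclosed values, limit read from the data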
Target sequence (Q99873 whole entry, looked up): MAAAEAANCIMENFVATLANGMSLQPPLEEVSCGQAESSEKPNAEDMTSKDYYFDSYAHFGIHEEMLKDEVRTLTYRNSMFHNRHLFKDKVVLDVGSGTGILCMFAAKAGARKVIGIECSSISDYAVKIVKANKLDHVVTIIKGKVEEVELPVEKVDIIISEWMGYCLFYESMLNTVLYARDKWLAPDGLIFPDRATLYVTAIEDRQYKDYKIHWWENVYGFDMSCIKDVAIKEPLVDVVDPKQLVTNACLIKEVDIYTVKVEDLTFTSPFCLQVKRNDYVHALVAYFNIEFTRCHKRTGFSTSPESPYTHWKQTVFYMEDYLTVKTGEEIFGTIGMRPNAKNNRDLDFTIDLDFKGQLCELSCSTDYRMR
HTRA1 inh – HTRA1 serine protease inhibitors, primary screen, biochemical, fluorescence polarization, HTS; inhibition, % at 5.96 µM; 340,000 compounds, 0.5% hits; recombinant HTRA1, FP-rhodamine activity-based probe; in the data active = inhibition above about 36%;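 note: 0% = enzyme with DMSO and 100% = wells lacking enzyme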
SIAE inh – human SIAE inhibitors, primary screen, biochemical, fluorescence polarization, FP-Rh probe, 1536-well HTS; Sialate O-acetylesterase (Homo sapiens), Q9HAT2; SIAE FP-Rh probe binding; inhibition, % at 9.66 µM; 370,000 compounds, 0.69% hits; AID 1053197, 2014;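 active = inhibition above a cutoff: mean of compounds within the control limits plus 3 SD of those, cut at about 17% in these data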;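 note: 0% = plate median of compound wells and 100% = probe without SIAE protein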
mABHD4 FP – ABHD4 inhibitors, primary screen, biochemical, fluorescence polarization, mouse; 370,000 compounds, 0.54% hits; (Lyso)-N-acylphosphatidylethanolamine lipase (Mus musculus), Q8VD66; inhibition, % at 8.92 µM; purified mABHD4, FP-Rh probe fluorescence polarization;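 active = inhibition exceeding the mean over every tested compound plus 3 SD, cut at about 30% in these data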;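 note: 0% = plate median of compound wells and 100% = S159A mutant with DMSO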
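Test system: mABHD4 protein; Read-out basis: % inhibition; Incubation: 45 min + 60 min at 25 °C; Repeats: single replicate; Technique: fluorescence polarization with parallel and perpendicular emission, 525/598 nm; Compound: 8.92 µM, single dose; Benchmarks: full inhibition S159A mutant plus DMSO, zero as sample-well median.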
TCR CD3 inh – inhibitors of human TCR-CD3 interaction, primary screen, biochemical, fluorescence, TAMRA-labeled TCR probe; T-cell receptor (TCR); inhibition, % at 9.4 µM; 360,000 compounds, 0.37% hits; AID 651800, 2012; in the data active = inhibition above about 19%;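 note: recombinant mutant TCR 2C K166C tagged with TAMRA read by polarization; 0% = receptor in buffer alone and 100% = receptor with positive control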
Starred values were filed as active, the others as inactive; x = no result shown. Shown are actives, neighbours in structure and some others; about 2.5% of the full set was active somewhere.

SMILES	PRMT1 inh	HTRA1 inh	SIAE inh	mABHD4 FP	TCR CD3 inh
CC(C)COC(=O)c1ccccc1C(=O)OCC(C)C	0.5	-7.3	-4.9	6.7	6.2
Cn1c(O)c(C=Nc2cccc(C(F)(F)F)c2)c(=O)n(C)c1=O	22.1*	0.7	-3.7	-5.3	3.0
COc1ccc(CCNCC2CCCO2)cc1 (centres undefined)	2.3	-3.3	2.1	6.5	12.0
O=C(CN1C(=O)CN=C(c2ccccc2)c2cc(Cl)ccc21)NC1CCCCC1	3.1	x	0.2	1.4	x
CNCCc1ccc(O)c(O)c1	21.4*	6.2	5.4	24.0	-1.1
COC(=O)C1=C(c2c(C)noc2C)C[C@@H]2CC[C@H]1N2C(=O)NCCCOC(C)C	-0.7	-0.7	31.1*	-3.3	1.5
COc1ccc2c3c([nH]c2c1)C(C)NCC3 (centres undefined)	-3.2	18.4	6.5	10.3	24.7*
CN1c2ccc(Br)cc2[C@H]2NCC[C@H]2[C@H]1CO	2.1	x	-4.7	2.4	x
COc1ccc(C2SCC(=O)Nc3c2c(C)nn3-c2ccccc2)cc1 (centres undefined)	23.1*	6.7	-0.3	0.3	-4.3
CCCCCn1c(=O)c(C(=O)Nc2ccccc2N)c(O)c2ccccc21	-3.2	10.1	1.0	1.7	5.4
C[CH2][Hg][S]c1ccccc1C(=O)O	83.7*	-2.0	8.8	26.8	-0.7
COc1ccc(Cc2cn(C)c(N)n2)cc1	2.7	x	3.2	2.2	x
CCN1CCN(CC(=O)c2c(C)n(Cc3ccccc3)c3ccc(OC)cc23)CC1	-2.4	-8.5	-8.7	0.6	3.8
O=c1[nH]c(=O)n(CCC2=CCCCC2)c(O)c1/C=N/Nc1ccccc1	21.9*	-4.0	4.6	7.0	-1.7
CN(C)c1ccc(/C=C/C=C/c2sc3ccccc3[n+]2C)cc1	-0.4	-10.9	-35.9	-51.7	-20.0
Cc1cc(C)cc(OCCOc2cccc(C=C3C(=O)NC(=O)NC3=O)c2)c1	5.6	-46.5	-3.4	-3.3	3.5
Cc1ccccc1CCC[C@H](CC1CCCCC1)CN(C)C(=O)Oc1ccccc1	-0.2	x	0.6	12.6	x
O=c1[nH]c(=S)n(C2CC2)c(O)c1/C=N/Nc1ccccc1	18.8	-3.5	-1.3	-14.2	-15.8
C[C@H]1CNCCN1c1ccc(N2CC[C@@H](O)C2)c(C#N)c1	-1.3	x	14.8	3.0	-6.2
COc1ccc2c(c1OC)C(=O)OC2c1c(O)n(C2CCCCC2)c(=O)[nH]c1=O (centres undefined)	23.4*	-0.8	4.4	-6.1	-6.7
CCOC(=O)CSCCOc1ccc(C=C2C(=O)NC(=O)NC2=O)cc1OC	5.7	x	4.4	-6.5	3.6
CC(=O)N1c2ccccc2C(c2ccccc2)=NCC1C(=O)NCc1ccccc1 (centres undefined)	3.6	x	0.3	0.9	x
CCN1C(=O)NC(=O)/C(=C\c2ccc(N3CCOCC3)cc2OC)C1=O	21.2*	x	-78.0	2.0	-22.1
Cc1ccc(N2C(=O)NC(=O)/C(=C/C=C/c3ccco3)C2=O)cc1	24.0*	0.1	-26.2	-8.4	-3.9
COC(=O)[C@@]1(Sc2ccc(C)cc2)CC(=O)N(P(=O)(OC)OC)[C@@H]1c1ccccc1	8.8	x	1.8	11.1	2.0
SMILES	PRMT1 inh	HTRA1 inh	SIAE inh	mABHD4 FP	TCR CD3 inh
O=C1NC(=O)N(Cc2ccccc2)C(=O)/C1=C/C=C/c1ccco1	23.4*	8.1	-9.5	-3.7	-13.1
CN1C(=O)C(=Cc2ccccc2OCc2ccccc2Cl)C(=O)N(C)C1=O	22.7*	-26.5	-1.9	-8.3	1.9
C[n+]1c(-c2ccccc2)sc2ccccc21	34.8*	-4.4	-7.3	4.2	7.3
O=c1[nH]c(=O)n(Cc2ccco2)c(O)c1C=NCc1ccc2c(c1)OCO2	23.2*	7.2	-0.6	-4.5	0.1
CN1C[C@H](CO)C=C2c3cccc4[nH]cc(c34)C[C@H]21	22.8*	16.3	14.4	22.1	4.4
CCN(CC)c1ccc(/C=C2\C(=O)NC(=O)N(Cc3ccco3)C2=O)cc1	22.3*	-39.8	-84.5	-65.0	-78.4

High-throughput results deposited in PubChem BioAssay by The Scripps Research Institute Molecular Screening Center.
